Experimental data from ChEMBL document CHEMBL3244396, “Synthesis and antileukemic activity of 5-substituted 2,3-dihydro-6,7-bis(hydroxymethyl)-1H-pyrrolizine diesters” (J Med Chem, 1977).

Key:
[1] = test system: L1210; assay: Antileukemic activity against mouse L1210 cells allografted in male CDF1 mouse assessed as host mean survival time at 200 mg/kg, ip administered daily for 9 days as Klucel suspension starting 24 hrs after tumor inoculation relative to control; assay type: functional; conditions: route intraperitoneal
Outline: (§1)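 L1210 leukemia given as an ascitic fluid cell inoculum, ip, to mice of the strain and sex in each line. Test material was given ip for nine daily doses starting 24 h after inoculation, in a Klucel (hydroxypropylcellulose) suspension. Read-out is mean survival time as %T/C versus controls, with >125 taken as significant.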

[2] = test system: L1210; assay: Antileukemic activity against mouse L1210 cells allografted in female BDF1 mouse assessed as change in body weight at 25 mg/kg, ip administered daily for 9 days as Klucel suspension starting 24 hrs after tumor inoculation; assay type: functional; conditions: route intraperitoneal
Outline: (§2)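 Ascitic fluid carrying L1210 cells was inoculated ip. Compound was given ip as a Klucel (hydroxypropylcellulose) suspension in nine daily doses, starting 24 h after inoculation. Body-weight difference (treated minus control) was recorded on day 5. Survival was scored as %T/C of mean survival time.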

[3] = test system: L1210; assay: Antileukemic activity against mouse L1210 cells allografted in male CDF1 mouse assessed as host mean survival time at 100 mg/kg, ip administered daily for 9 days as Klucel suspension starting 24 hrs after tumor inoculation relative to control; assay type: functional; conditions: route intraperitoneal; outline: as §1
[4] = test system: Mus musculus; assay: Toxicity in female BDF1 mouse allografted with mouse L1210 cells assessed as animal survival at 25 mg/kg, ip administered daily for 9 days as Klucel suspension starting 24 hrs after tumor inoculation measured on fifth day; assay type: organism-based; design: dose 25 mg/kg, route intraperitoneal; conditions: in vivo
Outline: (§3)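 L1210 leukemia passaged as ascitic fluid and inoculated ip. Test agent given ip as a Klucel (hydroxypropylcellulose) suspension, nine daily doses starting 24 h after tumor inoculation. Acute toxicity read as toxicity-day survivors per group (out of 6), recorded on day 5. Animal weight difference T − C was also recorded. Follows NCI screening protocols.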

[5] = test system: Mus musculus; assay: Toxicity in male CDF1 mouse allografted with mouse L1210 cells assessed as animal survival at 200 mg/kg, ip administered daily for 9 days as Klucel suspension starting 24 hrs after tumor inoculation measured on fifth day; assay type: organism-based; design: dose 200 mg/kg, route intraperitoneal; conditions: in vivo; outline: as §3
[6] = test system: P388; assay: Antitumor activity against mouse P388 cells allografted in male CDF1 mouse assessed as change in body weight at 50 mg/kg, ip administered daily for 9 days as Klucel suspension starting 24 hrs after tumor inoculation; assay type: functional; conditions: route intraperitoneal
Outline: (§4)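 Ascitic fluid carrying P388 cells was inoculated ip. Compound was given ip in nine daily doses, starting 24 h after inoculation, in Klucel (hydroxypropylcellulose) suspension or in saline with Tween-80. Body-weight difference (treated minus control) was recorded on day 5. Survival was scored as %T/C of median survival time, and 30-day survival counted as cure.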

[7] = test system: Mus musculus; assay: Toxicity in male CDF1 mouse allografted with mouse P388 cells assessed as animal survival at 50 mg/kg, ip administered daily for 9 days as Klucel suspension starting 24 hrs after tumor inoculation; assay type: organism-based; design: dose 50 mg/kg, route intraperitoneal; conditions: in vivo
Outline: (§5)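 P-388 leukemia ascitic fluid inoculated ip. Compound given ip as a suspension in Klucel (hydroxypropylcellulose), once daily for nine doses beginning 24 h post-inoculation. Acute toxicity assessed as toxicity-day survivors per group. Survival was followed up to 30 days, with 30-day survival counted as "cure". Follows NCI screening protocols.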

[8] = test system: L1210; assay: Antileukemic activity against mouse L1210 cells allografted in female BDF1 mouse assessed as host mean survival time at 25 mg/kg, ip administered daily for 9 days as Klucel suspension starting 24 hrs after tumor inoculation relative to control; assay type: functional; conditions: route intraperitoneal; outline: as §1
[9] = test system: L1210; assay: Antileukemic activity against mouse L1210 cells allografted in male CDF1 mouse assessed as change in body weight at 100 mg/kg, ip administered daily for 9 days as Klucel suspension starting 24 hrs after tumor inoculation; assay type: functional; conditions: route intraperitoneal; outline: as §2
[10] = test system: L1210; assay: Antileukemic activity against mouse L1210 cells allografted in female BDF1 mouse assessed as change in body weight at 50 mg/kg, ip administered daily for 9 days as Klucel suspension starting 24 hrs after tumor inoculation; assay type: functional; conditions: route intraperitoneal; outline: as §2
[11] = test system: L1210; assay: Antileukemic activity against mouse L1210 cells allografted in male CDF1 mouse assessed as change in body weight at 200 mg/kg, ip administered daily for 9 days as Klucel suspension starting 24 hrs after tumor inoculation; assay type: functional; conditions: route intraperitoneal; outline: as §2
[12] = test system: P388; assay: Antitumor activity against mouse P388 cells allografted in male CDF1 mouse assessed as disease cures by measuring 30-days host survival at 100 mg/kg, ip administered daily for 9 days as Klucel suspension starting 24 hrs after tumor inoculation relative to control; assay type: functional; conditions: route intraperitoneal
Outline: (§6)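 P388 leukemia given as an ascitic fluid cell inoculum, ip, to mice of the strain and sex in each line. Nine daily ip doses were given in a Klucel (hydroxypropylcellulose) suspension, starting 24 h after inoculation. Read-out is median survival time as %T/C, with >125 taken as significant; a "cure" means 30-day survival.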

[13] = test system: L1210; assay: Antileukemic activity against mouse L1210 cells allografted in female BDF1 mouse assessed as change in body weight at 12.5 mg/kg, ip administered daily for 9 days as Klucel suspension starting 24 hrs after tumor inoculation; assay type: functional; conditions: route intraperitoneal; outline: as §2
[14] = test system: P388; assay: Antitumor activity against mouse P388 cells allografted in male CDF1 mouse assessed as change in body weight at 25 mg/kg, ip administered daily for 9 days as Klucel suspension starting 24 hrs after tumor inoculation; assay type: functional; conditions: route intraperitoneal; outline: as §4
[15] = test system: Mus musculus; assay: Toxicity in male CDF1 mouse allografted with mouse P388 cells assessed as animal survival at 12.5 mg/kg, ip administered daily for 9 days as Klucel suspension starting 24 hrs after tumor inoculation; assay type: organism-based; design: dose 12.5 mg/kg, route intraperitoneal; conditions: in vivo; outline: as §5
[16] = test system: P388; assay: Antitumor activity against mouse P388 cells allografted in male CDF1 mouse assessed as disease cures by measuring 30-days host survival at 12.5 mg/kg, ip administered daily for 9 days as Klucel suspension starting 24 hrs after tumor inoculation relative to control; assay type: functional; conditions: route intraperitoneal; outline: as §6
[17] = test system: P388; assay: Antitumor activity against mouse P388 cells allografted in male CDF1 mouse assessed as disease cures by measuring 30-days host survival at 50 mg/kg, ip administered daily for 9 days as Klucel suspension starting 24 hrs after tumor inoculation relative to control; assay type: functional; conditions: route intraperitoneal; outline: as §6
[18] = test system: P388; assay: Antitumor activity against mouse P388 cells allografted in male CDF1 mouse assessed as change in body weight at 12.5 mg/kg, ip administered daily for 9 days as Klucel suspension starting 24 hrs after tumor inoculation; assay type: functional; conditions: route intraperitoneal; outline: as §4
[19] = test system: L1210; assay: Antileukemic activity against mouse L1210 cells allografted in female BDF1 mouse assessed as host mean survival time at 12.5 mg/kg, ip administered daily for 9 days as Klucel suspension starting 24 hrs after tumor inoculation relative to control; assay type: functional; conditions: route intraperitoneal; outline: as §1
[20] = test system: L1210; assay: Antileukemic activity against mouse L1210 cells allografted in female BDF1 mouse assessed as host mean survival time at 50 mg/kg, ip administered daily for 9 days as Klucel suspension starting 24 hrs after tumor inoculation relative to control; assay type: functional; conditions: route intraperitoneal; outline: as §1
[21] = Cytotoxicity against human 9KB cells treated as ethanol solution; assay type: functional; conditions: read-out: ED50 (the source's name)
Outline: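 Compound applied as an ethanol solution; activity read out as ED50 under the general screening protocol.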

[22] = test system: Mus musculus; assay: Toxicity in female BDF1 mouse allografted with mouse L1210 cells assessed as animal survival at 50 mg/kg, ip administered daily for 9 days as Klucel suspension starting 24 hrs after tumor inoculation measured on fifth day; assay type: organism-based; design: dose 50 mg/kg, route intraperitoneal; conditions: in vivo; outline: as §3
[23] = test system: Mus musculus; assay: Toxicity in female BDF1 mouse allografted with mouse L1210 cells assessed as animal survival at 12.5 mg/kg, ip administered daily for 9 days as Klucel suspension starting 24 hrs after tumor inoculation measured on fifth day; assay type: organism-based; design: dose 12.5 mg/kg, route intraperitoneal; conditions: in vivo
Outline: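 Female BDF1 mice bearing ip ascitic L1210 inoculum got nine daily ip doses in a Klucel suspension, starting 24 h after tumor inoculation. Toxicity was scored as toxicity-day survivors out of the group, recorded on the fifth day. Animal weight difference (T − C) was also tabulated.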

[24] = test system: P388; assay: Antitumor activity against mouse P388 cells allografted in male CDF1 mouse assessed as disease cures by measuring 30-days host survival at 25 mg/kg, ip administered daily for 9 days as Klucel suspension starting 24 hrs after tumor inoculation relative to control; assay type: functional; conditions: route intraperitoneal; outline: as §6
[25] = test system: P388; assay: Antitumor activity against mouse P388 cells allografted in male CDF1 mouse assessed as change in body weight at 100 mg/kg, ip administered daily for 9 days as Klucel suspension starting 24 hrs after tumor inoculation; assay type: functional; conditions: route intraperitoneal; outline: as §4
[26] = test system: Mus musculus; assay: Toxicity in male CDF1 mouse allografted with mouse P388 cells assessed as animal survival at 25 mg/kg, ip administered daily for 9 days as Klucel suspension starting 24 hrs after tumor inoculation; assay type: organism-based; design: dose 25 mg/kg, route intraperitoneal; conditions: in vivo; outline: as §5
[27] = test system: Mus musculus; assay: Toxicity in male CDF1 mouse allografted with mouse L1210 cells assessed as animal survival at 100 mg/kg, ip administered daily for 9 days as Klucel suspension starting 24 hrs after tumor inoculation measured on fifth day; assay type: organism-based; design: dose 100 mg/kg, route intraperitoneal; conditions: in vivo; outline: as §3

CNC(=O)OCc1c(COC(=O)NC)c(-c2ccc(Cl)c(Cl)c2)n2c1CCC2
T/C [1]: 63%
Activity [2]: -1.3 g
T/C [3]: 74%
Activity [4]: Non-toxic
Activity [5]: Non-toxic
Activity [6]: -2.5 g
Activity [7]: Non-toxic
T/C [8]: 109%
Activity [9]: -4.3 g
Activity [10]: -3 g
Activity [11]: -4.8 g
T/C [12]: 188%
Activity [13]: -1.5 g
Activity [14]: -0.4 g
Activity [15]: Non-toxic
T/C [16]: 153%
T/C [17]: 155%
Activity [18]: 1.6 g
T/C [19]: 106%
T/C [20]: 124%
EC50 [21]: > 2.7 µg/mL
Activity [22]: Non-toxic
Activity [23]: Non-toxic
T/C [24]: 160%
Activity [25]: -1.9 g
Activity [26]: Non-toxic
Activity [27]: Non-toxic
